# Laboratory results taken from publication PMC11252382 (Acta Pharmaceutica Sinica. B, 2024).
# pKd: −log10 of the molar value.
# How the values were obtained:
# DOX-induced HF mice [1] = assay: Survival in acute DOX-induced HF mouse model; type: in vivo, mouse (ICR)
# Outline: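 Male ICR mice (about 40 g, 10 weeks) had acute heart failure induced by a single i.p. 15 mg/kg DOX dose. From Day 15 to 28 they were dosed i.p. daily with test compound (50, 100 or 200 mg/kg), cedilanid 150 mg/kg or PBS 10 mL/kg. Deaths were recorded daily, and survival was analysed by Kaplan–Meier.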
# TFRC [2] = assay: Immunoblot of TFRC in heart tissues; type: in vivo, mouse; details: glycnsisitin A with or without DOX, DOX alone in HF tissue
# [3] = tested on: myocardium of DOX-treated mice; assay: Myocardial iron content; type: in vivo, mouse; details: with or without glycnsisitin A, ferrozine, 550 nm
# Outline: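 Heart tissue from DOX-induced heart-failure mice (± test compound) was homogenised in lysate. Homogenate was mixed 1:1 with permanganate-containing solution A and held 1 h at 60 °C, then cooled. Iron (ferrozine) detection reagent was added for 30 min at room temperature. Absorbance was read at 550 nm and iron content calculated from a standard curve.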
# DOX-induced HF mice [4] = assay: Serum CK and LDH activity in DOX-induced HF mice; type: in vivo, mouse (ICR); details: glycnsisitin A i.p. daily Days 15–28
# Outline: (§1)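 Male ICR mice (about 40 g, 10-week-old, SPF) received a single i.p. DOX dose of 15 mg/kg; heart failure was established by Day 14. On Days 15–28 they were dosed i.p. daily with test compound (50, 100 or 200 mg/kg), cedilanid 150 mg/kg, or PBS 10 mL/kg. Blood was taken 8 h after dosing on Day 29 and spun 4500 rpm, 15 min, 4 °C. Serum CK and LDH activities and BNP and NT-proBNP were measured by kits. Mean ± SEM.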
# [5] = tested on: primary adult rat cardiomyocytes; assay: LDH release of primary cardiomyocytes; type: cell-based; details: 12 h
# Outline: (§2)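 Cardiomyocytes came from male SD rats (about 280 g), isolated by Langendorff collagenase II/hyaluronidase perfusion and purified by three gravity sedimentations. They were cultured on laminin in M199 with 10% FBS, penicillin-streptomycin and glutamine. Cells were exposed with or without DOX and with or without test compound for 12 h. Cells and supernatant were measured with commercial ATP and LDH-activity kits. Mean ± SEM.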
# [6] = tested on: primary adult rat cardiomyocytes; assay: Total ROS by DCFH-DA staining, flow cytometry; type: cell-based
# transferrin [7] = assay: Immunoblot of transferrin in heart tissues; type: in vivo, mouse
# [8] = tested on: primary adult rat cardiomyocytes; assay: Trypan blue staining of dead cells, primary cardiomyocytes + DOX; type: cell-based
# TFRC [9] = assay: Relative mRNA level of TFRC in cardiomyocytes; type: cell-based; details: cultured cardiomyocytes
# [10] = tested on: primary adult rat cardiomyocytes; assay: Alamar blue assay, DOX-injured primary cardiomyocytes; type: cell-based
# Outline: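 Cardiomyocytes came from male Sprague-Dawley rats (~280 g) by Langendorff perfusion with collagenase II/hyaluronidase/BSA and stepwise CaCl2. Cells were purified by three gravity sedimentations and cultured on laminin in M199 with 10% FBS, penicillin-streptomycin and 1% glutamine. DOX-injured cells received test compound, and viability was read by alamar blue.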
# DOX-induced HF mice [11] = assay: BNP and NT-proBNP levels in DOX-induced HF mice; type: in vivo, mouse (ICR); details: compared to DOX-induced HF mice
# Outline: as §1
# [12] = tested on: transferrin–TFRC interaction; assay: Cellular immunoprecipitation of transferrin with TFRC; type: cell-based; details: anti-His immunoprecipitation, blotted anti-transferrin and anti-TFRC
# TFRC [13] = assay: Protein half-life of TFRC after CHX; type: cell-based; details: compared with control
# DOX-induced HF mice [14] = assay: Echocardiography in DOX-induced HF mice; type: in vivo, mouse (ICR); details: compared with cedilanid
# Outline: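 Male ICR mice (~40 g, 10 weeks) got a single i.p. DOX 15 mg/kg, with HF established by Day 14. On Day 28, 8 h post-dose, mice were anesthetized with avertin on a 37 °C table. M-mode short-axis scans at papillary level (10 MHz, 10–20 cycles) gave LVAWd.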
# [15] = tested on: primary adult rat cardiomyocytes; assay: ATP levels of primary cardiomyocytes; type: cell-based; details: 12 h
# Outline: as §2
# transferrin [16] = biological target: T1, transferrin (Homo sapiens, UniProt P02787); assay: Relative mRNA level of transferrin in cardiomyocytes; type: cell-based; details: cultured cardiomyocytes
# [17] = tested on: primary adult rat cardiomyocytes; assay: Mitochondrial ROS by MitoSOX staining; type: cell-based; details: 10 μmol/L glycnsisitin A with 8.6 μmol/L DOX, 6 h, confocal
# Outline: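 Primary adult rat cardiomyocytes in glass-bottomed confocal dishes received test compound and/or DOX for 6 h. They were then loaded with MitoSOX Red for 30 min at 37 °C, 5% CO2, in the dark, and washed three times with warm HBSS containing Ca/Mg. Fluorescence was imaged by laser confocal microscopy (ex 396/em 610 nm).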
# DOX-induced HF mice [18] = assay: Heart histology; type: in vivo, mouse (ICR); details: compared with cedilanid
# Outline: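 Heart failure was induced in male ICR mice by a single i.p. DOX dose (15 mg/kg). Test compound (50/100/200 mg/kg), cedilanid ([…]) or PBS was then given i.p. daily on Days 15–28. Hearts were collected on Day 29, fixed in 4% paraformaldehyde and sectioned. H&E staining was scored for myocardial histopathology; Masson trichrome was quantified as relative fibrosis area.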
# transferrin [19] = biological target: T1, transferrin; assay: SPR on transferrin-coated CM5 sensor chips; type: binding
# Outline: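 Test compound was flowed over at a range of concentrations and response units recorded. KD was derived by the instrument's evaluation fitting.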
# [20] = tested on: primary adult rat cardiomyocytes; assay: Iron content of primary cardiomyocytes, TFRC neutralization; type: cell-based; details: glycnsisitin A + DOX; with or without NAb-anti-TFRC pretreatment
# Outline: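 Langendorff-isolated adult rat cardiomyocytes in six-well plates were pretreated ± TFRC-neutralizing antibody, then given DOX and test compound. After two PBS washes, cells were lysed 2 h at room temperature on a shaker. Lysate was mixed 1:1 with permanganate-containing solution A and held 1 h at 60 °C, then cooled. Ferrozine iron reagent was added for 30 min at room temperature. A550 was read and iron calculated from a standard curve.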
# [21] = tested on: primary adult rat cardiomyocytes; assay: ATP content of primary cardiomyocytes, TFRC neutralization; type: cell-based; details: DOX-injured cardiomyocytes + glycnsisitin A; with or without NAb-anti-TFRC
# Outline: (§3)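 Adult cardiomyocytes were isolated from male Sprague-Dawley rats (about 280 g) by Langendorff perfusion with collagenase II and hyaluronidase. They were purified by three gravity sedimentations and cultured on laminin in M199 with 10% FBS, pen-strep and glutamine. Cells were pretreated with TFRC-neutralizing antibody (level not stated), then given DOX ± test compound for 12 h. Cells and supernatant were assayed with commercial LDH-activity or ATP kits. Mean ± SEM.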
# [22] = tested on: primary adult rat cardiomyocytes; assay: LDH activity in supernatant of primary cardiomyocytes, TFRC neutralization; type: cell-based; details: DOX + glycnsisitin A; with or without TFRC block
# Outline: as §3
# H9C2 cardiomyocytes = assay: Alamar blue cell viability, DOX-injured H9C2 cardiomyocytes; type: cell-based, rat; details: in vitro model of DOX-induced cardiomyocyte injury
# Outline: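 H9C2 cells were grown in DMEM with 10% FBS and penicillin-streptomycin at 37 °C, 5% CO2, then seeded at 5000/well overnight. Cells were co-treated with DOX and test compound for 12 h, then incubated 4 h in medium with 10% alamar blue. Fluorescence was read at ex 530/em 590 nm. Viability = (treated − medium)/(control − medium) × 100; EC50 calculated.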
# transferrin [23] = biological target: T1, transferrin; assay: Protein half-life of transferrin after CHX; type: cell-based; details: compared with control
# cancer cells = details: clinical limitation; ref [29]; cited from earlier work
# HF patients = details: supplementation; ref [8], [9]; cited from earlier work
# T1 sequence (P02787 20-698, species assumed): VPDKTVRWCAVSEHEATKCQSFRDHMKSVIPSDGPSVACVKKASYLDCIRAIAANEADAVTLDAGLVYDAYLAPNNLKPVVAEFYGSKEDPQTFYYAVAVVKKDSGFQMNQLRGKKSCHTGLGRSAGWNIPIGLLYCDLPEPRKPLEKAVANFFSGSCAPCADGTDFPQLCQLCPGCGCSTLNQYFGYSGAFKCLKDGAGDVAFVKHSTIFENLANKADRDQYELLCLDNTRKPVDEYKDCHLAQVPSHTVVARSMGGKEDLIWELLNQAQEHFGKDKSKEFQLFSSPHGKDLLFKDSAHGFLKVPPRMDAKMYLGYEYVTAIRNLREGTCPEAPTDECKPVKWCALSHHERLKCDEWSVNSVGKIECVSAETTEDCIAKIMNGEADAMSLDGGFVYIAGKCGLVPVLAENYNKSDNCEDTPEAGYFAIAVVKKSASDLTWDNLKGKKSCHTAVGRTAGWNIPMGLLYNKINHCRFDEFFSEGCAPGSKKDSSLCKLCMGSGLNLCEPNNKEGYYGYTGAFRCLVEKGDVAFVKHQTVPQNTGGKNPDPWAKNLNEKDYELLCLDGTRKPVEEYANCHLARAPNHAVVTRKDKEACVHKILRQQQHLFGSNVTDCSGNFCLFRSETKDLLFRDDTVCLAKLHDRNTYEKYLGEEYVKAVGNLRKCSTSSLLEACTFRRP
compound,measurement,setting,value
"COc1cccc2c1C(=O)c1c(O)c3c(c(O)c1C2=O)C[C@@](O)(C(=O)CO)C[C@@H]3O[C@H]1C[C@H](N)[C@H](O)[C@H](C)O1 [DOX, doxorubicin, reference compound]",mortality rate,DOX-induced HF mice [1]; single i.p. 15 mg/kg DOX,50%
same,TFRC level in mouse myocardium,TFRC [2],decreased levels of both transferrin and TFRC
same,myocardial iron content,[3],significant loss of iron
same,serum CK activity,DOX-induced HF mice [4],markedly increased
same,serum LDH activity,DOX-induced HF mice [4],markedly increased
same,"LDH release, DOX alone",[5],elevation in the release of lactate dehydrogenase (LDH)
same,"ROS levels, DOX alone",[6],dramatically increased
same,decrease in transferrin expression in heart tissue,"transferrin [7]; DOX-treated mice, immunoblot ratio to GAPDH",over 50%
same,increase in the number of trypan blue-positive cells,"[8]; 8.6 μmol/L DOX for 24 h, compared with solvent control",approximately fourfold
CC(C)[C@@H]1NC(=O)[C@@H]2Cc3ccc(cc3)O[C@H]3C[C@H](NC3=O)C(=O)N3CCC[C@H]3C(=O)N[C@@H](Cc3ccc(O)cc3)C(=O)N[C@@H](C(=O)N[C@@H](C(C)C)C(=O)N2)c2cc(ccc2O)C[C@@H](C(=O)O)NC1=O [Glycnsisitin A],TFRC mRNA level / transcription,TFRC [9],increased the TFRC transcription
same,cell survival (alamar blue),[10],proved the primary cell protective function
same,BNP level,DOX-induced HF mice [11],lower levels
same,NT-proBNP level,DOX-induced HF mice [11],lower levels
same,content of immunoprecipitated transferrin,[12],much higher
same,overall survival rate,DOX-induced HF mice [1]; 200 mg/kg i.p. daily Days 15–28 after DOX 15 mg/kg i.p.,90%
same,"survival rate, dose dependence","DOX-induced HF mice [1]; 50, 100, 200 mg/kg i.p. daily Days 15–28 after DOX",increased in a dose-dependent manner
same,TFRC stability (in words),TFRC [13],decreased TFRC stability
same,diastolic LV anterior wall diameter (LVAWd),DOX-induced HF mice [14],thicker diastolic LV anterior wall diameter
same,total ATP levels following DOX induction,"[15]; presence vs absence of glycnsisitin A, with DOX",a substantial difference was observed
same,"total ATP levels, normal conditions",[15]; primary cardiomyocytes without DOX,did not have an impact on ATP levels
same,transferrin mRNA level,transferrin [16],did not affect the mRNA content of transferrin
same,TFRC level in mouse myocardium,TFRC [2],consistent with the trend observed for TFRC
same,mitochondrial ROS generation,[17],significantly attenuated the excessive generation of mitochondrial ROS
same,pathology score,DOX-induced HF mice [18]; H&E,lower pathology score
same,collagen deposition,DOX-induced HF mice [18]; Masson trichrome,lesser collagen deposition
same,pKd,transferrin [19],5.62
same,"iron content, DOX-treated cardiomyocytes",[20],restored the decline in iron content
same,ATP production,[21],noticeably augmented ATP production
same,myocardial iron content,[3],effectively restored to normal
same,serum CK activity,DOX-induced HF mice [4],completely reversed
same,serum LDH activity,DOX-induced HF mice [4],completely reversed
same,"LDH release, DOX + glycnsisitin A",[5],significantly suppressed
same,LDH content in supernatant,[22],much lower
same,total transferrin level in mouse myocardium,transferrin [7]; regardless of the presence of DOX,significantly increased the total transferrin levels
same,"cardioprotective activity, relative to glycnsisitins B and C",H9C2 cardiomyocytes,stronger cardioprotective activity than glycnsisitins B and C
same,half-life of transferrin protein (in words),transferrin [23],could increase the half-life of transferrin protein
same,cardiotoxicity / cell death (trypan blue),[8]; DOX 8.6 μmol/L + glycnsisitin A,significantly attenuated the cardiotoxicity induced by DOX and reduced cell death
"C[C@@H](CN1CC(=O)NC(=O)C1)N1CC(=O)NC(=O)C1 [dexrazoxane (DXZ), dexrazoxane]",chemotherapy resistance,cancer cells,potential to confer chemotherapy resistance to cancer cells
ferric derisomaltose [ferric derisomaltose (FDI)],HF symptoms and rehospitalization,HF patients,could alleviate HF symptoms and reduce rehospitalization
